From PubChem
APJ ag: APJ receptor agonism | 330,000 tested, 0.11% active | AID 2520 | P35414 | activation, % at 20 µM | CHO-K1 APJ PathHunter beta-arrestin, luminescence; 0% DMSO wells, 100% apelin;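 active = activation more than six SD over the plate average, tested at 20 µM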
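assay system = CHO-K1 APJ beta-arrestin complementation cell line | input = cell density 1000 per well | dosing = compound 20 µM once, DMSO 1% | timing = compound 90 min 25 °C, reagent 1 h | measured by = luminescence from split beta-galactosidase complementation, Galacton Star/Emerald II substrate | read-out basis = APJ agonist activity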
EBI2 block: antagonists of human EBI2 receptor. EBI2 beta-arrestin recruitment, luminescence, 7a,25-OHC stimulated. 360,000 tested, 0.81% active. P32249. inhibition, % at 5 µM; in the data active = inhibition above about 38%;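 also: enzyme fragment complementation signal reports receptor beta-arrestin coupling in cells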
CXCR6 block: CXCR6 (human) receptor inhibition | O00574 | CHO-K1 PathHunter CXCR6 beta-arrestin, luminescence | inhibition, % at 20 µM | 360,000 tested, 0.36% active; in the data active = inhibition above about 34%, passing the limit was not always enough;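 also: antagonist mode with CXCL16 agonist at 10 nM final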
APJ antagonist: antagonists of human APJ apelin receptor | P35414 | AID 2521 | 330,000 tested, 0.32% active | CHO-K1 APJ beta-arrestin complementation, luminescence | inhibition, % at 20 µM;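 active = inhibition above about 40% at 20 µM, limit read from the data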;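 also: cells challenged with 10 nM apelin-13 agonist together with compound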
HTR2A ag: agonists of mouse serotonin 5-HT2A receptor (HTR2A); P35363; CHO-K1 mHTR2A beta-arrestin complementation, luminescence; percent of 30 µM serotonin response; 360,000 tested, 0.66% active; activation, % at 7.6 µM; AID 624169;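 active = activation above a run cutoff, the mean activation of all tested compounds plus 3 SD, cut at about 14% in these data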
CCR6 antag: CCR6 (human) receptor antagonism | CHO-K1 CCR6 PathHunter beta-arrestin, luminescence, CCL20-stimulated | inhibition, % at 20 µM | 340,000 tested, 0.49% active | AID 493098;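 active = compounds whose inhibition of the agonist-driven luminescence signal at 20 µM reaches about 50%, limit read from the data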;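 also: cells stimulated with CCL20 at 14 nM final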
Target sequence (P51684 whole entry, looked up): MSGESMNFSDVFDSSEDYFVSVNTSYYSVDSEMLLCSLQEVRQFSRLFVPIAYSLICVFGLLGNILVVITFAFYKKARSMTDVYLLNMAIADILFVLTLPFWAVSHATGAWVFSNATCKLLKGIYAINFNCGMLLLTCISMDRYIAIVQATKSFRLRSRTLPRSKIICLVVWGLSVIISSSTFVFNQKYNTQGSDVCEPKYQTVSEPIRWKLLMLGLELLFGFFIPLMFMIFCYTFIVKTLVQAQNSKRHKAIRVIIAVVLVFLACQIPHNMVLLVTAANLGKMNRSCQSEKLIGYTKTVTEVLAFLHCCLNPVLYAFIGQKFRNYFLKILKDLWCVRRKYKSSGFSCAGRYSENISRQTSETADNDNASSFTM
MOR ag counter: activates human mu opioid receptor in HTR2A counterscreen. 2,300 tested, 5.3% active. activation, % at 9.3 µM. AID 624380. shares compounds with HTR2A ag. U2OS OPRM1 beta-arrestin PathHunter, luminescence; DMSO 0%, DAMGO 9.3 µM 100%;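 active = mean activation above the mean of DMSO-only wells plus 3 SD, cut at about 0.5% in these data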
Target sequence (P35372 whole entry, looked up): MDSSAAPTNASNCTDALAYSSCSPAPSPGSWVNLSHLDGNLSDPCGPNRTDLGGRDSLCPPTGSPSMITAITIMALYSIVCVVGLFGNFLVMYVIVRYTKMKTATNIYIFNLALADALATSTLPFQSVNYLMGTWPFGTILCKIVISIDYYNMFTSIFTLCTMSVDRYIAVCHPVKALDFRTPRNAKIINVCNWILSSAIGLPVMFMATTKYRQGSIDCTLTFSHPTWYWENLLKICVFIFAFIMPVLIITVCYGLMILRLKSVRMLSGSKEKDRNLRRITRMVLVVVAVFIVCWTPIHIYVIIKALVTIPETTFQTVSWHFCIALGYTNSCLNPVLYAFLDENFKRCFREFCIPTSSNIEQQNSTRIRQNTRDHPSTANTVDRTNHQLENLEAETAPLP
HTR2A ag conf: mouse HTR2A agonism confirmed. shares compounds with HTR2A ag. CHO-K1 PathHunter beta-arrestin recruitment, luminescence; DMSO 0%, 30 µM serotonin 100%. AID 624381. 2,300 tested, 19% active. activation, % at 7.6 µM;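 active = mean activation across triplicates above the hit threshold derived in the original primary screen, cut at about 15% in these data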
A number is an active result; 0 = inactive; - = not tested or not shown; ! = not confirmed by another sample. An excerpt weighted towards active compounds, which were near 2.2% of everything screened.

SMILES | APJ ag | EBI2 block | CXCR6 block | APJ antagonist | HTR2A ag | CCR6 antag | MOR ag counter | HTR2A ag conf
CCNC(=O)C1(C)CCCN(C(=O)c2sc(-c3ccccc3)nc2C)C1 (stereo not given) | - | 0 | 0 | - | 0 | - | - | -
CCCOC(=O)C(C)Sc1n[nH]c(=O)[nH]c1=O (stereo not given) | 0 | 0 | 0 | 0 | 14.4 | 0 | 0 | 0
CC(NC(=O)c1ccc2ccccc2n1)c1ccc(S(N)(=O)=O)cc1 (stereo not given) | 0 | 0 | 0 | 0 | 17 | 0 | 0 | 0
COC(=O)[C@@]1(C(C)C)N=C(c2cc(OC)c(OC)c(OC)c2)[C@]2(O1)C(=O)Nc1ccccc12 | - | 0 | 0 | - | 0 | - | - | -
C[C@@H]1O[C@H](CCc2cccc(Cl)c2)CC2=C1C(=O)OC(C)(C)O2 | - | 0 | 0 | - | 0 | - | - | -
CC1=CC(=O)Nc2ncccc2O1 | - | 0 | 0 | - | 0 | - | - | -
c1ccc(N2CCN(Cc3ccc4c(c3)OCO4)CC2)nc1 | 0 | 0 | 0 | 0 | 31.7 | 0 | 0 | 113.2
Nc1nc(N)c2cc(S(=O)(=O)c3ccc4ccccc4c3)ccc2n1 | - | 0 | 0 | - | 0 | - | - | -
Cc1cc(C(O)c2ncc(-c3ccc(Oc4ccccc4)cc3)[nH]2)ccc1F (stereo not given) | - | 0 | 0 | - | 21 | - | 0 | 0
CCc1cc[n+](C(C(=S)Nc2cccc(C)c2)=C([O-])c2ccc(C)c([N+](=O)[O-])c2)cc1 | - | 0 | 0 | - | 14.6 | 0 | 0 | 0
COc1cccc(/C=N/NC(=O)c2cccc(N3CCCC3=O)c2)c1 | 0 | 0 | 0 | 0 | 15 | 0 | 0 | 0
CCOC(=O)N1CCN(Cc2ccc3c(c2)OCO3)CC1 | 0 | 0 | 0 | 0 | 37.1 | 0 | 0 | 107.0
O=C(CCN1CCCCC1)c1cccc(Cl)c1 | - | 0 | 0 | - | 0 | 0 | - | -
Cc1ccc(-c2nc3cc(C)c(Br)c(C)n3c2Cc2ccsc2)cc1 | - | 0 | 0 | - | 0 | - | - | -
CCC1C(=O)C(C)(C)C(=O)OC1c1ccc([N+](=O)[O-])cc1 (stereo not given) | - | 0 | 0 | - | 0 | 0 | - | -
Cc1ccc(C)c(NC(=O)c2ccc[n+](Cc3ccc([N+](=O)[O-])cc3)c2)c1 | 0 | 0 | 0 | 0 | 15.2 | 0 | 0 | 0
COc1ccccc1NC(=O)c1ccccc1SCC(=O)N1CCCC1 | - | 0 | 0 | - | 14.5 | - | 0 | 0
Cc1cccc(C)c1-n1nnnc1C1c2ccccc2C(=O)N1C1CC1 (stereo not given) | - | 0 | 0 | - | 0 | - | - | -
Cc1cc2cc(CCNC(=O)CCc3ccccc3)c(=O)[nH]c2cc1C | 0 | 0 | 0 | 0 | 22 | 0 | 0 | 0
CN1CCN(S(=O)(=O)c2ccc(C(F)(F)F)cc2)C(c2ccccc2)C1 (stereo not given) | 0 | 0 | 0 | 0 | 15 | 0 | 0 | 0
OC(c1cc(F)cc(Cl)c1)c1ncc(-c2ccccc2C(F)(F)F)[nH]1 (stereo not given) | - | 0 | 0 | - | 0 | - | - | -
CN1CCC[C@H]1c1cccnc1 | 0 | 0 | 0 | 0 | 38! | 0 | 0 | 0
CC1CC(C)(C)N2C(=O)C3(Nc4ccccc4S3)c3cccc1c32 (stereo not given) | 0 | 0 | 0 | 0 | 0 | 0 | - | -
O=C(CS(=O)(=O)c1ccccc1)N1CCCCCC1 | 0 | 0 | 0 | 0 | 21 | 0 | 0 | 0
Cc1ccc(S(=O)(=O)N2CCOCC2)cc1NC(=O)CNCc1cccnc1 | 0 | 0 | 0 | 0 | 28.0 | 0 | 0 | 75.1
SMILES | APJ ag | EBI2 block | CXCR6 block | APJ antagonist | HTR2A ag | CCR6 antag | MOR ag counter | HTR2A ag conf
CC1CN(C)C(C)c2c1oc1ccc([N+](=O)[O-])cc21 (stereo not given) | 0 | 0 | 0 | 0 | 22 | 0 | 0 | 0
CC(=O)N1N=C(c2ccc(Br)cc2)CC1c1ccc(Br)cc1 (stereo not given) | - | 0 | 0 | - | 0 | - | - | -
COc1ccc(/C=N/NC(=O)c2ccc(NC(=O)C3CCCCC3)cc2)cc1O | 0 | 0 | 0 | 0 | 20 | 0 | 0 | 0
Cc1cccc(OCC(O)CN2CCN(c3ccccn3)CC2)c1C (stereo not given) | 0 | 0 | 0 | 0 | 19 | 0 | 0 | 40
O=C1N2CCCc3cccc(c32)C12Nc1ccccc1S2 (stereo not given) | - | 0 | 0 | - | 21 | 0 | 0 | 0
CCCCNc1c(-c2cccnc2)nc2nc(C)cc(C)n12 | - | 0 | 0 | - | 20.2 | - | 0 | 0
Cn1c2c(c(=O)n(C)c1=O)CS(=O)c1ccccc1N2 (stereo not given) | - | 0 | 0 | - | 0 | - | - | -
O=C1CC(c2cccc(Cl)c2)C(n2cncn2)C(=O)C1C1NCCc2ccccc21 (stereo not given) | 0 | 0 | 0 | 0 | 15.7 | 0 | 0 | 0
O=C(c1[nH]c(C(F)(F)F)nc1-c1ccccc1)N1CCN(c2cccc(C(F)(F)F)n2)CC1 | - | 0 | 0 | - | 14 | - | 0 | 0
CC(Sc1nnc(C2CC2)n1-c1ccccc1)C(=O)N1CCCC1 (stereo not given) | 0 | 0 | 0 | 0 | 0 | 0 | - | -
CCc1nc2ccc(C(=O)NC3CCN(Cc4ccccc4)CC3)cn2c1N(C)Cc1cc2ccccc2s1 | - | 0 | 0 | - | 0 | - | - | -
COc1ccc(-n2c(SCC(=O)NCC3CCCO3)nc3c(c2=O)SCC3)cc1 (stereo not given) | 0 | 0 | 0 | 0 | 15 | 0 | 0 | 0
NC(c1csc(Nc2ccc(C(=O)c3ccccc3)cc2)n1)C1CCCCC1 (stereo not given) | - | 0 | 0 | - | 0 | - | - | -
COc1ccc(CNC(=O)C[C@@H]2C=C[C@@H](NS(=O)(=O)c3cccc(OC)c3)[C@@H](CO)O2)cc1 | - | 0 | - | - | 0 | - | - | -
Cc1ccc2nc(-c3cccc(SC4CCCCC4)c3)c(NC3CCCCC3)n2c1 | 0 | 0 | 0 | 0 | 0 | 0 | - | -
CN=c1scc(-c2ccc(F)cc2)n1/N=C/c1ccc(O)c(O)c1 | 0 | 0 | 0 | 0 | 16.2 | 0 | 0 | 85.2
OC[C@@H]1CN(Cc2ccncc2)C[C@H](n2cnc3c(NC4CC4)ncnc32)O1 | - | 0 | 0 | - | 0 | - | - | -
CC1CCN(Cc2nnnn2CCCC(=O)NCCc2cnn(C)c2)CC1 | 0 | 0 | 0 | 0 | 15.6 | 0 | 0 | 0
COc1ccc(CCNC(=O)c2ccco2)cc1OC | 0 | 0 | 0 | 0 | 0 | 0 | - | -
COc1cccc([C@@H]2Oc3ccc(OC)cc3C(=O)[C@H]2O)c1 | 0 | 0 | 0 | 0 | 0 | 0 | - | -
CCSC1=N/C(=C\c2ccc(C(=O)O)cc2)C(=O)S1 | 0 | 0 | 0 | 0 | 0 | 0 | - | -
c1nc(N2CCN(Cc3ccc4c(c3)OCO4)CC2)c2[nH]cnc2n1 | 0 | 0 | 0 | 0 | 20.4 | 0 | 0 | 74.8
COC(=O)c1ccc(CSc2ccccc2NC(=S)Nc2cccc(SC)c2)o1 | - | 0 | 0 | - | 0 | - | - | -
